What was measured:
AChE = AChE (Electrophorus electricus, UniProt O42275); experiment: AChE inhibitory assay; type: biochemical, Electroporus electricus
BuChE = BuChE (Bos taurus, UniProt P32749); experiment: BuChE inhibitory assay; type: biochemical, bovine
[1] = Neurotoxicity assay, cell viability by Neutral Red method; type: cell-based, human; settings: human, SH-SY5Y neuroblastoma cells
Outline: (§1)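 SH-SY5Y cells (passages 18–23) in DMEM with 5% FBS were seeded at 2×10^4 cells/well and grown 24 h at 37 °C, 5% CO2. Test compound came from a 1×10−2 M DMSO stock, freshly diluted in medium, and was applied for 24 h. Controls were medium alone and 120 mM K+ (death). Cells were PBS-washed, given neutral red for 3 h at 37 °C, extracted 20 min with acidified ethanol, and read at A540.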

[2] = system: human neuroblastoma SH‐SY5Y cells; experiment: as above; type: cell-based; settings: SH‐SY5Y cells
Outline: as §1

Chain of BuChE (P32749 29-602): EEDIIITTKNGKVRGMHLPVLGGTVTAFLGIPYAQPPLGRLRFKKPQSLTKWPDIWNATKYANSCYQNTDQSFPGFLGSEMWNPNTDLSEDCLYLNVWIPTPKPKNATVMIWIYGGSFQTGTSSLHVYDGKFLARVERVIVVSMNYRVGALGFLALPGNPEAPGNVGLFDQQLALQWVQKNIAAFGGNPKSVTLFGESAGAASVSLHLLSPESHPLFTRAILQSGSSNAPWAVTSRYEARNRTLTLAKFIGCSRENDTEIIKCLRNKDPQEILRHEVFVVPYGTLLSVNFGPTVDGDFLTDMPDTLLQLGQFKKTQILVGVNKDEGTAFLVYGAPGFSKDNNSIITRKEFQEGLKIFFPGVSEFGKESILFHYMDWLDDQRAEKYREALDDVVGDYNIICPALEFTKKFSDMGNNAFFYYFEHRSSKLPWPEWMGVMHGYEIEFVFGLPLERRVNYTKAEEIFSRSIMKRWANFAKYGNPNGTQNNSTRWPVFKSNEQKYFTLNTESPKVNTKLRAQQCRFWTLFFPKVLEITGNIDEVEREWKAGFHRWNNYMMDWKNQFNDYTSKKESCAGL
Chain of AChE (O42275 24-633): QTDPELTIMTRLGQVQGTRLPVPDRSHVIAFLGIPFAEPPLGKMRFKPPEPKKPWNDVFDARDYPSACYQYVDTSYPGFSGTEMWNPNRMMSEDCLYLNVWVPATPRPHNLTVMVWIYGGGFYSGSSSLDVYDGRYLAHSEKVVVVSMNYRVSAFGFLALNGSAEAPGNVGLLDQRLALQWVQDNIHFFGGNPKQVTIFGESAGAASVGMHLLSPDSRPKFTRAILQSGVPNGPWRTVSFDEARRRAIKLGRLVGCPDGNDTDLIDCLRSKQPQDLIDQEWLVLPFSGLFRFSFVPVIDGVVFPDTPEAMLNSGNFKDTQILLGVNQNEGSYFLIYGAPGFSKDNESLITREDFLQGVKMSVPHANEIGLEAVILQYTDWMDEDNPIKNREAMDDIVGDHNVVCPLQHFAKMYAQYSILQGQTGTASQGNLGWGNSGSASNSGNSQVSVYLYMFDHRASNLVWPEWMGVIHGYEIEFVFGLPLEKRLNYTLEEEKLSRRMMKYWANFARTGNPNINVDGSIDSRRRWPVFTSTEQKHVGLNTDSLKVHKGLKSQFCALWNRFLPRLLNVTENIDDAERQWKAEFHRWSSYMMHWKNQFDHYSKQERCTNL

| SMILES | IC50 (AChE) | IC50 (BuChE) | IC50 at 24 h [1] | viability at 24 h, 10 µM [1] | viability at 24 h, 1 mM [1] | Cytotoxicity (in words) [2] |
| --- | --- | --- | --- | --- | --- | --- |
| O=CNC1CC(c2ccccc2)Nc2c1ccc1cccnc21 (stereo not drawn) [4 a, N‐(2‐phenyl‐1,2,3,4‐tetrahydro‐1,10‐phenanthroline‐4‐yl) formamide] | > 500 µM | – | – | – | – | – |
| O=CNC1CC(c2ccccn2)Nc2c1ccc1cccnc21 (stereo not drawn) [4 b, N‐(2‐(pyridin‐2‐yl)‐1,2,3,4‐tetrahydro‐1,10‐phenanthroline‐4‐yl) formamide] | 143.66 ± 0.02 µM | 152.99 ± 0.01 µM | – | – | – | – |
| O=CNC1CC(c2cccnc2)Nc2c1ccc1cccnc21 (stereo not drawn) [4 c, N‐(2‐(pyridin‐3‐yl)‐1,2,3,4‐tetrahydro‐1,10‐phenanthroline‐4‐yl) formamide] | 140.2 ± 0.02 µM | – | – | – | – | – |
| O=CNC1CC(c2ccncc2)Nc2c1ccc1cccnc21 (stereo not drawn) [4 d, N‐(2‐(pyridin‐4‐yl)1,2,3,4‐tetrahydro‐1,10‐phenanthroline‐4‐yl) formamide] | 63.63 ± 0.01 µM | 138.63 ± 0.01 µM | 5500 µM | 132 ± 25.6% | 102 ± 18.9% | non‐cytoxicity |
| COc1ccc(C2CC(NC=O)c3ccc4cccnc4c3N2)cc1 (stereo not drawn) [4 e, N‐(2‐(4‐methoxyphenyl)‐1,2,3,4‐tetrahydro‐1,10‐phenanthroline‐4‐yl) formamide] | 362.11 ± 0.03 µM | – | 3700 µM | 119 ± 6.4% | 78.5 ± 12.5% | – |
| O=CNC1CC(c2ccc([N+](=O)[O-])cc2)Nc2c1ccc1cccnc21 (stereo not drawn) [4 g, N‐(2‐(4‐nitrophenyl)‐1,2,3,4‐tetrahydro‐1,10‐phenanthroline‐4‐yl) formamide] | 96.52 ± 0.01 µM | – | 300 µM | 116 ± 5% | 21.9 ± 3.9% | non‐cytoxicity |
| Nc1cccc2cccnc12 [8‐amino‐quinoline, reference compound] | 171.56 ± 0.01 µM | 195.08 ± 0.02 µM | – | – | – | – |

Source: article PMC6528641 (ChemistryOpen, 2019)
